# Bioassay records as filed in PubChem.
# FLuc act counter – affects firefly luciferase, flagging false hits in luciferase stimulation screens | P08659 | ATPlite luciferase biochemical, luminescence, 10 min; 0 = ATP-free wells, 1 = DMSO control | activation factor at 10 µM | 200,000 tested, under 10 active;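 active = luciferase activation factor, scaled between plate controls, of at least 2 with compound at 10 µM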
# Target sequence (P08659 whole entry, looked up): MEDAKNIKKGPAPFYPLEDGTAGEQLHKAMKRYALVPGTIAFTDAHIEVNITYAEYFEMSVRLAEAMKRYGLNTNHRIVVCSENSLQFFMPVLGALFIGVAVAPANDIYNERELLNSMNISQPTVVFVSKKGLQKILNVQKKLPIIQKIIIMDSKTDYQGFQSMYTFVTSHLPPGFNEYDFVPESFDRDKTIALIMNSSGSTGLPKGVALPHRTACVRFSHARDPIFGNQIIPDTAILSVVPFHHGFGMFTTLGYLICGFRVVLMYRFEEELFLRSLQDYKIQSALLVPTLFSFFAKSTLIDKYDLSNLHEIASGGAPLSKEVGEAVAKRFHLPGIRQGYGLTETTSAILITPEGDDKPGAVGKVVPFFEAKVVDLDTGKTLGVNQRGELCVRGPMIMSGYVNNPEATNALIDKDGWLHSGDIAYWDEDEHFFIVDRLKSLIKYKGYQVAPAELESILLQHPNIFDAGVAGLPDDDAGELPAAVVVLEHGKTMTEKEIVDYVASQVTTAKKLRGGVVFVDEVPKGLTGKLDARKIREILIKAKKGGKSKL
#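 Material: Luciferase/luciferin reagent mix; Doses: test compounds dosed from 2 mM stocks in 100% DMSO; Schedule: 10 min incubation after luciferase reagent addition, room temperature; Measured by: luminescence from luciferase reaction; Read-out: luminescence gain marking luciferase activators.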
# PPC-1+TRAIL kill – PPC-1 cancer cell killing with TRAIL present. PPC-1 cells + TRAIL, ATPLite viability luminescence. cell killing (% activity), % at 4 µM or 5 µM. 0.41% of 220,000 active;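 active = cell killing above 50% in the first pass at 4 µM, then a duplicate retest at 5 µM averaging 50% or more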;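 also: plate controls were cells with TRAIL plus DMSO for no effect and medium-only wells lacking cells for full effect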
# TRAIL sens C8 – sensitizes caspase-8 expressing cells to TRAIL; NB7+C8 cells + TRAIL, ATPlite viability luminescence; inhibition (viability loss, TRAIL sensitization), % at 10 µM; 1% of 360,000 active; AID 624354;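 active = compounds causing at least 50% loss of cell viability in the single-dose screen, relative to plate controls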
# FLuc inhib CS – inhibits firefly luciferase, flagging false hits in luciferase inhibition screens; P08659; ATPLite firefly luciferase biochemical luminescence, 10 min; inhibition, % at 10 µM; 1.5% of 200,000 active; AID 1006;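 active = inhibition above about 50% when tested at 10 µM, limit read from the data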
# * hit, by the source's call; · = no result shown. Most compounds without a hit are left out; they make up all but 1.5% or so of the library.
SMILES,FLuc act counter,PPC-1+TRAIL kill,TRAIL sens C8,FLuc inhib CS
CCOC(=O)c1cc(-c2ccc3c(c2)OCCO3)n[nH]1,0.4,36,20,60*
Cc1ccccc1-n1c(C)cc(/C=C(\C#N)C(=O)NCC2CCCO2)c1C (configuration not stated),0.2,55*,25,75*
COc1ccc(C(=O)Nc2nc3ccccc3s2)cc1,·,·,60*,·
COC(=O)C1CN(C(=O)COc2ccccc2)c2ccccc2O1 (configuration not stated),·,·,-10,·
N#CC(C#N)=C1SC(=Nc2ccccc2)C(=Nc2ccccc2)N1c1ccccc1,·,·,92*,·
Clc1ccc(/C=C/c2ncc3ccccn23)cc1,0.3,·,1,67*
Cc1ccc(S(=O)(=O)N2CCOCC2)cc1NC(=O)COC(=O)CNC(=O)c1ccc(C(C)(C)C)cc1,0.2,3,-6,81*
COc1cc2ccc(CC(N)=O)cc2cc1OC,·,·,-3,·
COc1cc(NC(=O)C2CCN(c3cnccn3)CC2)cc(OC)c1OC,·,·,-15,·
COC(=O)[C@@H](Cc1c[nH]c2ccccc12)NC(=O)C1CCCN(S(=O)(=O)c2ccc(C)cc2)C1 (some centres not stated),·,·,-13,·
Cc1cc(NC(=O)CN2CCC(n3nnc4cc(C(F)(F)F)ccc43)CC2)no1,1.1,-3,2,-7
CC(C)(C)c1cc[n+](C2=C([O-])c3ccccc3C(=O)/C2=N\S(=O)(=O)c2cccs2)cc1,·,14,54*,·
Nc1c(-c2cccs2)cnc2c(-c3ccc(F)cc3)cnn12,·,·,61*,·
O=C(CSc1nnc(-c2ccc(Br)cc2)o1)Nc1cccc(C(=O)O)c1,·,·,63*,·
COc1ccc(NC(=O)Nc2nc(C(N)CC(C)C)cs2)cc1 (configuration not stated),·,·,7,·
Cc1scc(C(=O)N/N=C/c2ccco2)c1C,0.5,-2,39,54*
Nc1cc2sc(-c3ccc(C(=O)O)cc3)nc2cc1Cl,0.2,51*,57*,76*
COc1cc(NC(=O)CSc2nc3ccccc3n2-c2ccccc2)c(C)cc1[N+](=O)[O-],1,17,12,1
N#CC1(c2ccc(NC(=O)c3ccccc3F)cc2)CCCC1,0.4,37,44,64*
Cc1ccc(NC(=O)Nc2ccc3c(c2)nc(C)n3C)cc1,0.3,24,47,74*
C=CSc1sc(Cl)c(N(CC)CC)c1[N+](=O)[O-],1,13,1,-3
O=C(NCC(=O)N1CCN(S(=O)(=O)c2ccc3c(c2)OCCO3)CC1)c1ccccc1Cl,·,·,12,·
Cc1ccsc1/C=N/Nc1nc(=O)[nH]nc1C,0.5,13,18,52*
CCCCN1C(=O)C(=O)N(CC(=O)N2CCc3ccccc32)C1=O,·,·,-24,·
CCCCCN(C(=O)CSc1n[nH]c(-c2ccc(C)cc2)n1)c1c(N)n(CCCC)c(=O)[nH]c1=O,·,·,55*,·
SMILES,FLuc act counter,PPC-1+TRAIL kill,TRAIL sens C8,FLuc inhib CS
Cc1cccc(/C(N)=N/OC(=O)c2ccncc2)c1,·,·,18,·
O=C(/C=C/c1ccc([N+](=O)[O-])cc1)NCc1ccccn1,1.1,22,23,-6
COc1ccc(-c2cnnc(N/N=C/c3ccc(O)c(OC)c3)n2)cc1,0.2,39,59*,81*
CC(C)(C)NC(=O)c1ccc2c(c1)CCO2,·,10,10,·
Cc1ccc2nc(-c3ccc(NC(=O)C(C)Sc4nncs4)cc3)sc2c1 (configuration not stated),·,·,52*,·
COc1cccc(-c2cn3nc(C)c(C)nc3n2)c1,0.8,18,13,22
COc1cc(/C=N/N2C(=O)c3ccccc3C2=O)ccc1O,0.4,8,1,57*
Cc1ccccc1NC(=O)CN1C(=O)S/C(=C/c2cccnc2)C1=O,·,·,13,·
COc1cccc(/C=N/Nc2c(Cl)cncc2Cl)c1O,·,·,9,·
Nc1cccc(C(=O)OCC(=O)c2ccccc2)c1,0.3,-14,-2,69*
Cc1ccccc1C(=O)O/N=C(\N)c1ccc([N+](=O)[O-])cc1,·,·,-15,·
CC1(C)N=C(N)N=C(N)N1c1cccc(CN)c1,·,-10,-17,·
C=CCNC(=O)/C(C#N)=C/c1ccc2c(c1)OCCO2,0.5,16,-2,50*
Cc1cc(-c2ccc(S(=O)(=O)N3CCCCC3)s2)on1,·,·,-7,·
NC1=C(Br)C(=O)c2ncccc2C1=O,·,·,95*,·
COC(=O)c1ccc2nc(NC(=O)C(C)C)sc2c1,0.4,31,25,60*
Nc1nc(N)c2cc(CNc3ccc(Cl)c(Cl)c3)ccc2n1,·,·,95*,·
O=C(Nc1nc(-c2ccccn2)cs1)c1ccc2c(c1)OCCO2,0.2,49,51*,79*
CC(C)(C)c1csc(NC(=O)Nc2ccccc2)n1,0.5,25,54*,46
COc1cc2nc(N3CCN(c4cc(C)ccc4C)CC3)nc(N)c2cc1OC,·,·,57*,·
Cc1cccc(C)c1NC(=O)C1C2C=CC(C2)C1C(=O)O (configuration not stated),·,·,6,·
c1nnc(-c2ccc3c(c2)OCO3)o1,1,8,-8,-4
OCc1cc(-c2ccccn2)no1,·,·,-6,·
COC(=O)Cn1ncc(N2CC(C)OC(C)C2)c(Cl)c1=O (configuration not stated),·,·,-9,·
N#CCc1ccc(OCCCN2CCC(C(O)(c3ccccc3)c3ccccc3)CC2)cc1,·,·,-8,·
SMILES,FLuc act counter,PPC-1+TRAIL kill,TRAIL sens C8,FLuc inhib CS
c1ccc2sc(-c3ccc4c(c3)OCO4)nc2c1,0.1,58*,73*,89*
Cc1cn(C2CC(O)C(CO)O2)c(=O)n(Cc2ccccc2)c1=O (configuration not stated),·,·,14,·
COC1=C(Nc2ccc(O)cc2)C(=O)c2ccccc2C1=O,0.9,28,9,13
O=C(NCc1cccnc1)c1ccccc1NS(=O)(=O)c1ccc(Br)cc1,·,·,11,·
COc1ccc(-c2nnc(NC(=O)c3ccco3)s2)cc1,·,·,60*,·
Oc1ccc(-c2csc(Nc3ncccn3)n2)c(O)c1,0.7,11,14,26
O=C(O)C(Cc1ccc(OS(=O)(=O)Cc2ccccc2)cc1)NS(=O)(=O)Cc1ccccc1 (configuration not stated),·,·,-13,·
C#CCOC(=O)Nc1ccc(=O)n(Cc2c(Cl)cccc2Cl)c1,1,11,-1,-2
COC(=O)CSc1ncnc2c1sc1nc3c(cc12)COC(C)(C)C3,0.9,48,73*,12
O=C(NC1CCCCCC1)c1ccc([N+](=O)[O-])s1,·,·,6,·
O=C(COc1ccccc1)Nc1cccc(-c2ccc(N3CCOCC3)nn2)c1,·,·,70*,·
Nc1nc2sc3c(c2cc1C(=O)NCC(=O)O)CCCC3,·,·,52*,·
Clc1cccc(/C=N/Nc2nnc(Cl)c3ccccc23)c1,1,-6,17,3
COc1ccc(/C=C2/CCc3ccccc3C2=O)cc1OC,0.7,2,15,33
Cc1cccc(NC2=NC(C)(C)N=C(N)N2)c1,1.1,44,71*,-7
COc1cccc(C(=O)Nc2cc3c(cc2Cl)OCCCO3)c1,0.4,19,40,65*
CC(C)c1ccc(N=C2N=C(N)c3ccccc32)cc1,·,40,57*,·
CC(=O)Nc1ccc2c(c1)OCO2,1,-6,-4,-4
